# Compound activity from PubChem BioAssay.
# WT yeast gro inh: growth inhibition of WT yeast, mitochondrial fusion screen; mitochondrial fusion phenotypic screen, WT strain; inhibition, % at 10 µM; actives 2.1% (n = 190,000); in the data active means inhibition above about 58%; tested in S. cerevisiae
# RAM network inh: inhibitors of the yeast RAM network; S. cerevisiae dse1pr::URA3 reporter, 5-FOA growth OD615, 2 d; analog-sensitive cbk1-as2 kinase mutant strain; inhibition, % at 50 µM; actives 1.8% (n = 190,000);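 active means inhibition above a set limit, 3 SD over mean compound inhibition, cut at about 8.4% in these data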;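 further: 0% = DMSO-only wells with no growth and 100% = 10 µM 1-NA-PP1 full growth; inhibition rescues growth on 5-FOA so higher OD means more RAM inhibition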
# ABCG2 inh: blocks JC-1 efflux by human ABCG2 transporter | Q9UNQ0 | IgMXP3 cells, flow cytometry | inhibition, % at 6.6 µM | actives 0.1% (n = 190,000) | AID 1325;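 active means inhibition above 80%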;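 further: 0% = DMSO and 100% = nicardipine control wells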
# Target sequence (Q9UNQ0 whole entry, looked up): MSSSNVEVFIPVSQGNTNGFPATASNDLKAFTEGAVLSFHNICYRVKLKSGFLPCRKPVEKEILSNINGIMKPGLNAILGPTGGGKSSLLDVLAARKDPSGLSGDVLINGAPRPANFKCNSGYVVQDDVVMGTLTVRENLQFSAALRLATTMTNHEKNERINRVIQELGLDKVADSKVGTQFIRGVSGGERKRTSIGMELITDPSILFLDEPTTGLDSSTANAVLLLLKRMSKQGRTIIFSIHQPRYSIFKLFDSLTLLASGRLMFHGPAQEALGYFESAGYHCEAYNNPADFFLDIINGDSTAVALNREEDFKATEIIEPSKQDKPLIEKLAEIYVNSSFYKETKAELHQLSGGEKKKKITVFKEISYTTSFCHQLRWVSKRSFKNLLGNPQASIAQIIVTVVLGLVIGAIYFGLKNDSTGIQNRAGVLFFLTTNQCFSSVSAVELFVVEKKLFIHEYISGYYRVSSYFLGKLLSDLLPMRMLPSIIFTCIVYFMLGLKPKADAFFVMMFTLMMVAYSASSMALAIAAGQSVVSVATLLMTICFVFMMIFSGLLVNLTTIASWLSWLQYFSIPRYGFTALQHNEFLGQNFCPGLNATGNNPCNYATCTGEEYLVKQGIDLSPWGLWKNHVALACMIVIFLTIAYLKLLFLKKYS
#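 Test system: IgMXP3 cells (ABCG2) mixed with DDAO far-red-labelled CCRF-Adr cells (ABCB1). Reagent: JC-1 transporter substrate. Compound dosing: single test compound dose, 6.6 µM final. Times: 10 min compound exposure, 25 °C. Detection: flow cytometry of retained JC-1 fluorescence. Read-out basis: efflux inhibition in percent versus controls. Controls: nicardipine and DMSO wells.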
# L major viab: Leishmania major promastigote growth inhibition | Leishmania major promastigotes, resazurin fluorescence viability | inhibition, % at 10 µM | actives 9% (n = 200,000) | AID 1063; in the data active means inhibition above about 50%;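 further: promastigotes grown with compound for 44 hours at 28 °C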
# ABCB1 inh: inhibitors of human ABCB1 transporter, ABCG2 counter-screen | AID 1326 | inhibition, % at 6.6 µM | CCRF-Adr cells, JC-1 efflux, flow cytometry | actives 0.067% (n = 190,000) | P08183; in the data active means inhibition above about 40%;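 further: 0% = vehicle and 100% = reference inhibitor; higher value means more JC-1 retained so stronger ABCB1 efflux block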
# Active calls of the source: *; . = no result shown. The list is not random: actives were taken first. Their share in the collection is about 12%.
SMILES,WT yeast gro inh,RAM network inh,ABCG2 inh,L major viab,ABCB1 inh
CC(=O)c1cc2c(cc1N/C(=N/S(=O)(=O)c1ccc(C)cc1)c1ccccc1)OCO2,47,5,32,59*,18
Cc1cc(NCCCn2ccnc2)n2ncc(-c3ccccc3)c2n1,2,2,9,89*,1
O=c1oc2ccc3ccccc3c2cc1-c1nc2ccccc2o1,.,.,.,100*,.
Nc1nc(Nc2ccccc2)nc2ccccc12,39,0,2,80*,0
O=C(NCc1ccc(Cl)cc1)c1ccccc1Oc1ccccc1,61*,1,2,5,0
Cc1cccc(C)c1N(CC(=O)N/N=C/c1cc(Br)c(C)o1)S(C)(=O)=O,13,7,13,71*,1
COc1c(C)cc(C(=O)C2CCCN(C(=O)/C=C/c3ccccn3)C2)cc1C (centres undefined),-6,1,11,14,1
CCOCCCNC(=O)NC(=O)CN1CCN(S(=O)(=O)c2ccc3c(c2)OCCO3)CC1,-22,1,1,-2,0
CCN1CCN(c2ccc(S(=O)(=O)N(CC)CC)cc2[N+](=O)[O-])CC1,12,3,5,95*,0
COc1ccccc1CN(Cc1cc2cc(C)cc(C)c2[nH]c1=O)Cc1nnnn1CC1CCCO1 (centres undefined),-7,0,4,56*,4
COCCN1C(=O)C(=O)/C(=C(/O)c2ccc(C)cc2)C1c1ccccn1 (centres undefined),-3,1,0,-1,0
Cc1noc(C)c1S(=O)(=O)Nc1ccc(C(=O)N2CCCCC2)cc1,11,0,1,-5,1
CCn1c(SCC(=O)Nc2ccc3c(c2)oc2ccccc23)nnc1-c1ccc(N)cc1,20,1,6,5,-3
Cc1ccc(OCC(=O)N/N=C/C=C/c2ccco2)cc1C,9,0,16,-2,0
OCCC1CN(Cc2ccccc2-c2ccco2)CCN1Cc1ccccc1 (centres undefined),20,0,2,19,1
O=[N+]([O-])c1ccc(C(O)CN=Cc2ccc(O)cc2O)cc1 (centres undefined),-1,1,0,-1,0
O=S(=O)(c1ccc(Cl)cc1)c1snnc1-c1ccccc1,34,2,-1,100*,0
O=C1CCC(=O)N1CC(=O)N(c1ccccc1)c1ccccc1,-10,0,-1,3,0
O=C(Nc1cc(C(F)(F)F)ccc1-n1cncn1)c1ccc(-c2ccccc2)cc1,-1,4,2,90*,0
CCOC(=O)c1ccc(N=C2SC(C(=O)NCCc3ccccc3)CC(=O)N2C)cc1 (centres undefined),2,9.5*,8,-9,1
COc1ccc(C2c3ccc4ccccc4c3Oc3ncn(CCN4CCOCC4)c(=N)c32)cc1 (centres undefined),-23,0,2,100*,3
O=C(Nc1ccccc1)c1ccc(OC(=O)c2cc3ccccc3o2)cc1,-6,6,-1,-1,0
Cc1cccc(/C=N/Nc2cc(N3CCOCC3)nc(N3CCOCC3)n2)c1,21,1,16,87*,3
COc1ccc(-c2ncc(CN3CCC(CO)(Cc4cccc(OC)c4)CC3)cn2)cc1,21,-1,4,6,3
Cc1cccnc1NC(=O)c1ccc([N+](=O)[O-])o1,-4,0,11,77*,0
SMILES,WT yeast gro inh,RAM network inh,ABCG2 inh,L major viab,ABCB1 inh
C=CCOc1c(Cl)cc(/C=N/O)cc1OC,50,4,1,11,0
COc1ccc(/C=C/C(=O)NCC(=O)N/N=C/c2cc(Br)ccc2OC)cc1,1,1,-2,19,-1
COCC(C)NC(=O)c1cc(-c2cccc(OC)c2)on1 (centres undefined),97*,4,2,-8,0
Cc1cc([N+](=O)[O-])ccc1NCc1ccc2ccccc2c1,3,9.8*,0,-3,0
C[N+]1(CC(=O)Nc2ccc(F)cc2)CCN(C(=O)c2ccco2)CC1,67*,1,1,-6,0
CC(C)NC(=O)NC(=O)CSc1nncs1,-14,0,1,-3,0
O=C(NNC(=O)c1ccc(Cl)cc1Cl)Nc1ccccc1,7,-1,0,-3,0
CCN(CC)c1ccc(/C=C/C(=O)c2cccnc2)cc1,13,4,1,49,1
CCOC(=O)N1CCN(S(=O)(=O)c2ccc(C)c(C)c2)CC1,81*,0,0,0,0
CN(CCn1ccnc1)Cc1cn(-c2ccccc2)nc1-c1ccc2c(c1)OCO2,20,0,15,94*,2
COc1cccc(NC(=O)C(NC2CCCC2)c2ccccc2)c1 (centres undefined),-16,0,3,14,1
Cc1ccc(S(=O)(=O)N2CCN(c3ccc(C(=O)N4CCOCC4)cc3[N+](=O)[O-])CC2)cc1,-2,2,10,61*,2
CCOC(=O)C1=C(CC)Nc2ccccc2N/C1=N\S(=O)(=O)c1cc(Br)ccc1Br,32,5,0,3,0
Cc1ccc(SCCNS(=O)(=O)c2ccc(F)cc2)cc1,46,5,0,53*,0
C/C(=N\Nc1cc(-c2ccccc2)nc(-c2ccccc2)n1)c1ccc(O)c(C)c1,92*,4,-1,13,0
COC(=O)C(CCSC)NC(=O)C12CC3CC(CC(C3)C1)C2 (centres undefined),-17,0,7,95*,0
CCCc1ccc(-c2cc(C(=O)N/N=C/c3ccc([N+](=O)[O-])o3)c3ccccc3n2)cc1,63*,1,-1,100*,0
COc1cc(OC)cc(C(=O)N[C@H](C(=O)Nc2ccc(NC(C)=O)cc2)C(C)C)c1,11,7,5,5,1
CC(C)CC(=O)Nc1ccc(-c2nnn(CC(=O)NCc3ccco3)n2)cc1,7,3,1,3,0
Brc1cc2c(cc1/C=N/Nc1nc(N3CCCCC3)nc(N3CCCCC3)n1)OCO2,27,4,5,67*,4
O=C(O)CC(NC(=O)Cc1ccc([N+](=O)[O-])cc1)c1ccc2c(c1)OCO2 (centres undefined),-19,0,1,-2,0
O=C1c2ccccc2C2(c3ccc(F)cc3)NCCN12 (centres undefined),-4,1,7,58*,0
COC(=O)Nc1cc(C)nc2ccccc12,4,0,6,55*,1
O=C(C1CCC(Cn2c(=S)[nH]c3ccccc3c2=O)CC1)N1CCOCC1 (centres undefined),-12,1,0,-1,0
O=C(Nc1nnc(-c2ccccc2Cl)o1)c1ccc(S(=O)(=O)N2CCCCCC2)cc1,4,1,-1,99*,-1
O=C(NCCc1ccccn1)C(F)(F)C(F)(F)C(F)(F)C(F)(F)C(F)(F)C(F)F,-8,-1,8,-9,0
